ChEMBL document CHEMBL5303300, “EUbOPEN Chemogenomics Library - Multiplex” (2023)
Several values for one entry are separate records, joined by “and”; a condition that tells them apart may be missing. Equal entries are not always repeated.

Tests used:
HEK-293T = experiment: Multiplex assay against HEK293T; format: toxicity, cell-based; conditions: human, number of replicates 2
Method in brief: (§1)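 Compound was added to live cells that had been stained at seeding with Hoechst33342, BioTracker Green Microtubule Cytoskeleton Dye, MitoTracker Red and Annexin V Alexa Fluor 680, and imaging followed on a CQ1 microscope at 37°C and 5% CO2. CellPathfinder machine-learning gating divided cells into Hoechst high-intensity objects or normal cells, normal cells into healthy, pyknosed or fragmented nuclei, and pyknosed cells into mitotic or apoptotic. Tubulin, mitochondrial-mass and membrane-permeability phenotypes are per cents of healthy-nucleus cells.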

U2OS = experiment: Multiplex assay against U2OS; format: toxicity, cell-based; conditions: human, number of replicates 2; method in brief: as §1
[1] = 24 h, 1 µM, compound concentration 1 uM
[2] = 24 h, 10 µM, compound concentration 10 uM
[3] = 48 h, 1 µM, compound concentration 1 uM
[4] = 48 h, 10 µM, compound concentration 10 uM
[5] = 12 h, 1 µM, compound concentration 1 uM
[6] = 12 h, 10 µM, compound concentration 10 uM

Question: Which “Population Mitotic Cells (%)” value (HEK-293T; [1]) does the source give for `COc1ncc(-c2cc(-c3ncc(CN4C[C@@H](C)O[C@@H](C)C4)o3)c3cn[nH]c3c2)cc1NS(C)(=O)=O` here?
Answer: 59% and 45%

Question: And the “Population Normal (%)” value (HEK-293T; [1])?
Answer: 87% and 89%

Question: What about the “Population Pyknosed Nuclei (%)” value (HEK-293T; [1]) of the same compound?
Answer: 6% and 10%

Question: And the “Population Tubulin-Different-Phenotype (%)” value (HEK-293T; [1])?
Answer: 37% and 44%

Question: And the “Total Cell Count” value (HEK-293T; [1])?
Answer: 1173 and 987

Question: And the “Population Apoptotic (%)” value (HEK-293T; [2])?
Answer: 46% and 45%

Question: What about the “Population Fragmented Nuclei (%)” value (HEK-293T; [2]) of the same compound?
Answer: 4%

Question: What about the “Population Healthy Nuclei (%)” value (HEK-293T; [2]) of the same compound?
Answer: 82% and 76%

Question: And the “Population Hoechst High Intensity Objects (%)” value (HEK-293T; [2])?
Answer: 9% and 10%

Question: What about the “Population Membrane Permeable-Phenotype (%)” value (HEK-293T; [2]) of the same compound?
Answer: 1%

Question: And the “Population Mitochondria Different-Phenotype (%)” value (HEK-293T; [2])?
Answer: 41% and 44%

Question: And the “Population Mitotic Cells (%)” value (HEK-293T; [2])?
Answer: 53% and 54%

Question: What about the “Population Normal (%)” value (HEK-293T; [2]) of the same compound?
Answer: 90% and 89%

Question: What about the “Population Pyknosed Nuclei (%)” value (HEK-293T; [2]) of the same compound?
Answer: 13% and 19%

Question: And the “Population Tubulin-Different-Phenotype (%)” value (HEK-293T; [2])?
Answer: 79% and 86%

Question: And the “Total Cell Count” value (HEK-293T; [2])?
Answer: 379 and 373

Question: And the “Population Apoptotic (%)” value (HEK-293T; [3])?
Answer: 13% and 26%

Question: And the “Population Fragmented Nuclei (%)” value (HEK-293T; [3])?
Answer: 15% and 9%

Question: And the “Population Healthy Nuclei (%)” value (HEK-293T; [3])?
Answer: 81% and 85%

Question: And the “Population Hoechst High Intensity Objects (%)” value (HEK-293T; [3])?
Answer: 11%

Question: And the “Population Membrane Permeable-Phenotype (%)” value (HEK-293T; [3])?
Answer: 7% and 2%

Question: And the “Population Mitochondria Different-Phenotype (%)” value (HEK-293T; [3])?
Answer: 0% and 2%

Question: And the “Population Mitotic Cells (%)” value (HEK-293T; [3])?
Answer: 86% and 73%

Question: And the “Population Normal (%)” value (HEK-293T; [3])?
Answer: 88%

Question: And the “Population Pyknosed Nuclei (%)” value (HEK-293T; [3])?
Answer: 2% and 4%

Question: What about the “Population Tubulin-Different-Phenotype (%)” value (HEK-293T; [3]) of the same compound?
Answer: 22% and 30%

Question: And the “Total Cell Count” value (HEK-293T; [3])?
Answer: 2777 and 1879

Question: And the “Population Apoptotic (%)” value (HEK-293T; [4])?
Answer: 55% and 40%

Question: And the “Population Fragmented Nuclei (%)” value (HEK-293T; [4])?
Answer: 6% and 4%

Question: And the “Population Healthy Nuclei (%)” value (HEK-293T; [4])?
Answer: 87% and 83%

Question: What about the “Population Hoechst High Intensity Objects (%)” value (HEK-293T; [4]) of the same compound?
Answer: 13% and 9%

Question: What about the “Population Membrane Permeable-Phenotype (%)” value (HEK-293T; [4]) of the same compound?
Answer: 2% and 3%

Question: What about the “Population Mitochondria Different-Phenotype (%)” value (HEK-293T; [4]) of the same compound?
Answer: 18% and 21%

Question: What about the “Population Mitotic Cells (%)” value (HEK-293T; [4]) of the same compound?
Answer: 44% and 59%

Question: What about the “Population Normal (%)” value (HEK-293T; [4]) of the same compound?
Answer: 86% and 90%

Question: And the “Population Pyknosed Nuclei (%)” value (HEK-293T; [4])?
Answer: 6% and 11%

Question: And the “Population Tubulin-Different-Phenotype (%)” value (HEK-293T; [4])?
Answer: 74% and 82%

Question: And the “Total Cell Count” value (HEK-293T; [4])?
Answer: 527 and 510

Question: And the “Population Apoptotic (%)” value (U2OS; [5])?
Answer: 66% and 57%

Question: What about the “Population Fragmented Nuclei (%)” value (U2OS; [5]) of the same compound?
Answer: 3% and 13%

Question: And the “Population Healthy Nuclei (%)” value (U2OS; [5])?
Answer: 85% and 69%

Question: And the “Population Hoechst High Intensity Objects (%)” value (U2OS; [5])?
Answer: 0%

Question: And the “Population Membrane Permeable-Phenotype (%)” value (U2OS; [5])?
Answer: 1% and 0%

Question: What about the “Population Mitochondria Different-Phenotype (%)” value (U2OS; [5]) of the same compound?
Answer: 0%

Question: What about the “Population Mitotic Cells (%)” value (U2OS; [5]) of the same compound?
Answer: 33% and 42%

Question: And the “Population Normal (%)” value (U2OS; [5])?
Answer: 99% and 100%

Question: What about the “Population Pyknosed Nuclei (%)” value (U2OS; [5]) of the same compound?
Answer: 11% and 16%

Question: And the “Population Tubulin-Different-Phenotype (%)” value (U2OS; [5])?
Answer: 84% and 43%

Question: What about the “Population Apoptotic (%)” value (U2OS; [6]) of the same compound?
Answer: 50% and 64%

Question: And the “Population Healthy Nuclei (%)” value (U2OS; [6])?
Answer: 68% and 77%

Question: And the “Population Hoechst High Intensity Objects (%)” value (U2OS; [6])?
Answer: 0%

Question: What about the “Population Membrane Permeable-Phenotype (%)” value (U2OS; [6]) of the same compound?
Answer: 12% and 10%

Question: What about the “Population Mitochondria Different-Phenotype (%)” value (U2OS; [6]) of the same compound?
Answer: 0% and 5%

Question: And the “Population Mitotic Cells (%)” value (U2OS; [6])?
Answer: 50% and 35%

Question: And the “Population Normal (%)” value (U2OS; [6])?
Answer: 100% and 99%

Question: And the “Population Pyknosed Nuclei (%)” value (U2OS; [6])?
Answer: 10% and 18%

Question: And the “Population Tubulin-Different-Phenotype (%)” value (U2OS; [6])?
Answer: 48% and 45%

Question: And the “Population Apoptotic (%)” value (U2OS; [1])?
Answer: 65% and 87%

Question: What about the “Population Fragmented Nuclei (%)” value (U2OS; [1]) of the same compound?
Answer: 1% and 9%

Question: What about the “Population Healthy Nuclei (%)” value (U2OS; [1]) of the same compound?
Answer: 87% and 75%

Question: What about the “Population Hoechst High Intensity Objects (%)” value (U2OS; [1]) of the same compound?
Answer: 0%

Question: What about the “Population Membrane Permeable-Phenotype (%)” value (U2OS; [1]) of the same compound?
Answer: 1% and 0%

Question: What about the “Population Mitochondria Different-Phenotype (%)” value (U2OS; [1]) of the same compound?
Answer: 0%

Question: And the “Population Mitotic Cells (%)” value (U2OS; [1])?
Answer: 34% and 12%

Question: What about the “Population Normal (%)” value (U2OS; [1]) of the same compound?
Answer: 99% and 100%

Question: What about the “Population Pyknosed Nuclei (%)” value (U2OS; [1]) of the same compound?
Answer: 10% and 15%

Question: And the “Population Tubulin-Different-Phenotype (%)” value (U2OS; [1])?
Answer: 82% and 47%

Question: What about the “Population Apoptotic (%)” value (U2OS; [2]) of the same compound?
Answer: 64% and 74%

Question: And the “Population Healthy Nuclei (%)” value (U2OS; [2])?
Answer: 49% and 69%

Question: And the “Population Hoechst High Intensity Objects (%)” value (U2OS; [2])?
Answer: 0%

Question: What about the “Population Membrane Permeable-Phenotype (%)” value (U2OS; [2]) of the same compound?
Answer: 0% and 8%

Question: What about the “Population Mitochondria Different-Phenotype (%)” value (U2OS; [2]) of the same compound?
Answer: 7% and 9%

Question: And the “Population Mitotic Cells (%)” value (U2OS; [2])?
Answer: 35% and 25%

Question: What about the “Population Normal (%)” value (U2OS; [2]) of the same compound?
Answer: 100%

Question: And the “Population Pyknosed Nuclei (%)” value (U2OS; [2])?
Answer: 26% and 23%

Question: What about the “Population Tubulin-Different-Phenotype (%)” value (U2OS; [2]) of the same compound?
Answer: 76% and 49%

Question: What about the “Population Apoptotic (%)” value (U2OS; [3]) of the same compound?
Answer: 65% and 69%

Question: What about the “Population Fragmented Nuclei (%)” value (U2OS; [3]) of the same compound?
Answer: 2% and 7%

Question: What about the “Population Healthy Nuclei (%)” value (U2OS; [3]) of the same compound?
Answer: 87% and 72%

Question: What about the “Population Hoechst High Intensity Objects (%)” value (U2OS; [3]) of the same compound?
Answer: 0%

Question: What about the “Population Membrane Permeable-Phenotype (%)” value (U2OS; [3]) of the same compound?
Answer: 1% and 0%

Question: And the “Population Mitochondria Different-Phenotype (%)” value (U2OS; [3])?
Answer: 0%

Question: And the “Population Mitotic Cells (%)” value (U2OS; [3])?
Answer: 34% and 30%

Question: And the “Population Normal (%)” value (U2OS; [3])?
Answer: 99% and 100%

Question: What about the “Population Pyknosed Nuclei (%)” value (U2OS; [3]) of the same compound?
Answer: 10% and 19%

Question: What about the “Population Tubulin-Different-Phenotype (%)” value (U2OS; [3]) of the same compound?
Answer: 81% and 43%

Question: And the “Population Apoptotic (%)” value (U2OS; [4])?
Answer: 76% and 81%

Question: What about the “Population Healthy Nuclei (%)” value (U2OS; [4]) of the same compound?
Answer: 55% and 62%

Question: And the “Population Hoechst High Intensity Objects (%)” value (U2OS; [4])?
Answer: 0%

Question: And the “Population Membrane Permeable-Phenotype (%)” value (U2OS; [4])?
Answer: 7% and 8%

Question: What about the “Population Mitochondria Different-Phenotype (%)” value (U2OS; [4]) of the same compound?
Answer: 10% and 12%

Question: What about the “Population Mitotic Cells (%)” value (U2OS; [4]) of the same compound?
Answer: 23% and 18%

Question: What about the “Population Normal (%)” value (U2OS; [4]) of the same compound?
Answer: 100%

Question: What about the “Population Pyknosed Nuclei (%)” value (U2OS; [4]) of the same compound?
Answer: 25% and 30%

Question: What about the “Population Tubulin-Different-Phenotype (%)” value (U2OS; [4]) of the same compound?
Answer: 63% and 50%
